EP2 mod: EP2 receptor (human) modulation. induction, % at 25 µM. 260,000 compounds, 0.83% hits. P43116. EP2-expressing cells, cAMP HTRF FRET, PGE2 co-stimulation;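 active means compounds whose cAMP rise, as percent of the full-agonist control response, exceeds 60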;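 further: rat C6 glioma line stably carrying human EP2 under a CMV promoter; the protocol text gives 20 µM as final concentration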
NPY2 pot ag: potentiates or activates human NPY-Y2 receptor; P49146; cells expressing NPY-Y2, potentiator/agonist read-out; activation, % at 3.6 µM; 220,000 compounds, 0.45% hits; in the data active means activation above about 27%;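 further: cells stimulated with NPY near EC25 plus isoproterenol at EC100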
Target sequence (P49146 whole entry, looked up): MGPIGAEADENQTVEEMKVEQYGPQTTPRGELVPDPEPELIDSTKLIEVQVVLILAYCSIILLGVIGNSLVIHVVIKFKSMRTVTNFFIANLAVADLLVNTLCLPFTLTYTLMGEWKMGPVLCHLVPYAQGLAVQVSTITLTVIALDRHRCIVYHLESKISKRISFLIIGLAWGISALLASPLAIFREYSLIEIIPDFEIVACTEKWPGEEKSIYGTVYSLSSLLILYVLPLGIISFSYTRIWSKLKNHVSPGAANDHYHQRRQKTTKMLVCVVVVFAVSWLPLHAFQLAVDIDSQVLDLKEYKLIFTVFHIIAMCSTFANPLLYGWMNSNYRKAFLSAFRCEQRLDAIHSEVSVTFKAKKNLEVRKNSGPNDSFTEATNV
NPY1 pot ag: human NPY-Y1 potentiation or agonism, primary screen | P25929 | NPY-Y1 expressing cells, potentiator/agonist activation | activation, % at 3.6 µM | 220,000 compounds, 0.37% hits | AID 1304; in the data active means activation above about 33%, passing the limit was not always enough;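 further: cells stimulated with NPY at EC10 then isoproterenol at EC100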
Target sequence (P25929 whole entry, looked up): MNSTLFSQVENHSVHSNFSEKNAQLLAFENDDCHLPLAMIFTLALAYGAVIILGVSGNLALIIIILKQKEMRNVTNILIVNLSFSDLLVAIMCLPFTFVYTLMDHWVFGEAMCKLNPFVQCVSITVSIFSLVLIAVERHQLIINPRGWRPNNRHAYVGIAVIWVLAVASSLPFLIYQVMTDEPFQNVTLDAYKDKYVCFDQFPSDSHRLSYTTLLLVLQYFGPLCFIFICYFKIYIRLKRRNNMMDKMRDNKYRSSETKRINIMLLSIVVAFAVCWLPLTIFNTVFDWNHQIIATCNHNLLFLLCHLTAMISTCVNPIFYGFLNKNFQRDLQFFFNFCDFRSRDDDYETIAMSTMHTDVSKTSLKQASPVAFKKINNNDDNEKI
NPY Y1 blocker: antagonists of human neuropeptide Y receptor Y1; HEK293-CNG Y1 cells, membrane potential fluorescence; NPY at EC95, then isoproterenol; inhibition, % at 3.6 µM; AID 1040; 200,000 compounds, 1% hits;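 active means inhibition above the campaign mean inhibition of all tested compounds plus 3 SD, cut at about 20% in these data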
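Material: HEK293 Y1/CNG channel cell line | Also added: NPY (25 nM), isoproterenol (1 µM), Ro 20-1724 (25 µM) | Compound: One concentration, 3.6 µM, in 0.4% DMSO | Schedule: 3 h dye uptake, 1 h room-temperature compound, 45 min post-isoproterenol | Signal: Membrane-potential fluorescent dye readout | Read-out: % inhibition of NPY effect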
PGE2 EP2 inh: blocks the human prostaglandin E2 receptor EP2 | P43116 | C6 glioma cells expressing human EP2, cAMP TR-FRET; cells stimulated with saturating PGE2 | inhibition, % at 25 µM | 260,000 compounds, 0.52% hits;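 active means percent inhibition above 40 after rounding to a whole number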;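 further: rat C6 glioma host cells with rolipram phosphodiesterase inhibitor present; the protocol text gives 20 µM as final concentration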
NPY-Y2 antag: NPY-Y2 (human) receptor antagonism; 140,000 compounds, 0.99% hits; P49146; NPY-Y2 expressing cells, antagonist mode; inhibition, % at 2.7 µM; in the data active means inhibition above about 17%
NPY-Y1 confirm: human NPY-Y1 potentiation or agonism, confirmation; activation, % at 3.6 µM; cell-based NPY-Y1 potentiator/agonist assay; 280 compounds, 20% hits; shares compounds with NPY1 pot ag; AID 1546; in the data active means activation above about 45%;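 further: cells challenged with NPY at its EC10 plus isoproterenol stimulus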
NPY-Y2 counter: potentiates or activates NPY-Y2, counter-screen for NPY-Y1 hits | shares compounds with NPY1 pot ag | HEK293-CNG cells, membrane-potential fluorescence (FLIPR), 1536-well | activation, % at 3.6 µM | 280 compounds, 20% hits
NPY-Y1 agonist: counter-screen for NPY-Y1 potentiators: agonists of human NPY-Y1. shares compounds with NPY1 pot ag. HEK293 Y1-CNGC, membrane potential fluorescence, agonist mode. activation, % at 3.6 µM. 280 compounds, 50% hits. AID 1697;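 active means percent activation above the mean of DMSO-only control wells plus 3 SD of those wells, cut at about 18% in these data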;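 further: cells challenged with isoproterenol plus Ro 20-1724 with no NPY in test wells; Y1 agonism lowers isoproterenol-driven cAMP and reduces probe fluorescence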
NPY-Y2 agonist: activates human NPY-Y2, counter-screen for NPY-Y1 hits; shares compounds with NPY1 pot ag; HEK293 Y2-CNGC, membrane potential fluorescence, agonist mode; activation, % at 3.6 µM; 280 compounds, 67% hits;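 active means activation above the solvent-only control wells' mean plus 3 SD, cut at about 11% in these data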;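 further: agonism lowers cAMP so well fluorescence drops in active wells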
CNGC inh 2: CNG channel inhibition, counter-screen for NPY-Y1 potentiators; AID 1704; HEK293-CNG parental, isoproterenol cAMP, membrane potential fluorescence; shares compounds with NPY1 pot ag; inhibition, % at 3.6 µM; 280 compounds, 42% hits;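 active means inhibition above the mean of stimulated solvent-only control wells plus 3 SD, cut at about 22% in these data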
NPY-Y2 confirm: human NPY-Y2 potentiation or agonism, confirmation | shares compounds with NPY2 pot ag | activation, % at 3.6 µM | cell-based NPY-Y2 potentiator/agonist assay | 450 compounds, 20% hits
NPY-Y1 potentiator: potentiates or activates NPY-Y1, counter-screen for NPY-Y2 hits; AID 1651; shares compounds with NPY2 pot ag; activation, % at 3.6 µM; Y1 HEK293-CNG cells, membrane potential fluorescence; 450 compounds, 20% hits; in the data active means activation above about 45%;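 further: cells stimulated with submaximal NPY then isoproterenol with phosphodiesterase inhibitor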
NPY-Y1 agonist 2: activates human NPY-Y1, counter-screen for NPY-Y2 potentiators. shares compounds with NPY2 pot ag. HEK293 Y1-CNGC, membrane potential fluorescence, agonism. 450 compounds, 37% hits. activation, % at 3.6 µM;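 active means activation above the mean of DMSO-only control wells plus 3 SD, cut at about 18% in these data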;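 further: cells stimulated with 1 µM isoproterenol plus the PDE inhibitor Ro 20-1724; Y1 agonists lower the membrane potential dye signal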
CNGC inh: cyclic nucleotide gated channel inhibition as counter-screen. shares compounds with NPY2 pot ag. HEK293-CNG parental, isoproterenol cAMP, membrane potential fluorescence. inhibition, % at 3.6 µM. 450 compounds, 32% hits. AID 1703;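 active means inhibition above the control-well mean plus 3 SD of those wells, cut at about 22% in these data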
Y2 agonist ctr: counter-screen for NPY-Y2 potentiators: agonists of human NPY-Y2. shares compounds with NPY2 pot ag. activation, % at 3.6 µM. HEK293 Y2/CNGC cells, membrane potential fluorescence, agonist mode. 450 compounds, 56% hits;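 active means activation above the mean of solvent-only control wells plus 3 SD, cut at about 10% in these data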;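 further: cells stimulated by isoproterenol with no NPY added so direct agonism is tested; agonism lowers probe fluorescence through less cAMP and CNG channel opening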
Hits are given with their value; . = inactive; / = no result shown. Sampled rows, rich in hits. Any-hit rate of the full collection: about 2.8%. Unless noted, no stated cut-off is given here; in the data, active means activation above about 33%; inactive means the rest.

SMILES | EP2 mod | NPY2 pot ag | NPY1 pot ag | NPY Y1 blocker | PGE2 EP2 inh | NPY-Y2 antag | NPY-Y1 confirm | NPY-Y2 counter | NPY-Y1 agonist | NPY-Y2 agonist | CNGC inh 2 | NPY-Y2 confirm | NPY-Y1 potentiator | NPY-Y1 agonist 2 | CNGC inh | Y2 agonist ctr
Cc1ccc(Nc2c(-c3ccc(N4CCOCC4)cc3)nc3cnccn23)cc1 | . | . | . | / | . | / | / | / | / | / | / | / | / | / | / | /
CCN1CCC(NC(=O)Nc2cccc(C(F)(F)F)c2)CC1 | . | . | 36 | . | . | / | . | . | . | . | . | / | / | / | / | /
Cc1nc2ccc(S(=O)(=O)NC(C(=O)Nc3nc4ccc(Cl)cc4s3)C(C)C)cc2s1 (centres undefined) | . | 30 | . | . | . | . | / | / | / | / | / | . | . | . | . | .
COc1ccc(OC)c2sc(NC(=O)c3ccc(S(=O)(=O)N(C)C)cc3)nc12 | . | . | 34 | . | . | . | . | . | . | 18 | . | / | / | / | / | /
O=c1oc2ccccc2n1CCOc1cccc2ccccc12 | . | / | / | / | . | / | / | / | / | / | / | / | / | / | / | /
CSc1ccc(C2NC(=O)c3c(sc4c3CCN(C)C4)N2)cc1 (centres undefined) | . | . | 42 | . | / | . | . | . | . | . | . | / | / | / | / | /
COC(=O)c1[nH]c2ccc(Br)cc2c1NC(=O)CN1CCN(C2CCCCC2)CC1 | . | 33 | . | . | . | . | / | / | / | / | / | 43 | 57 | 28 | 49 | 33
O=C(Nc1ccccc1N1CCOCC1)c1ccc2nc[nH]c2c1 | . | 41 | . | . | . | / | / | / | / | / | / | . | . | . | . | .
CCCN1C2CCCC1CC(NC(=O)Nc1ccc(C(C)C)cc1)C2 (centres undefined) | . | 34 | . | . | . | . | / | / | / | / | / | . | . | 19 | 28 | 24
COc1ccc(C)cc1N=Nc1ccc(O)c2ncccc12 | . | . | 47 | . | . | / | 49 | 42 | 57 | 53 | 51 | / | / | / | / | /
c1csc(-c2nc3ccccn3c2NCc2ccc3c(c2)OCO3)c1 | . | / | / | / | . | / | / | / | / | / | / | / | / | / | / | /
COCCCn1nnnc1SCC(=O)Nc1cccc(F)c1 | . | / | / | / | . | / | / | / | / | / | / | / | / | / | / | /
COc1ccc(OC)c(C2C(C#N)=C(N)Oc3cc(N)ccc32)c1 (centres undefined) | . | . | . | . | . | . | / | / | / | / | / | / | / | / | / | /
O=C(CSc1nnc(CNc2ccc(F)cc2)n1Cc1ccccc1)NCc1ccccc1 | . | . | . | . | . | . | / | / | / | / | / | / | / | / | / | /
Cc1ccc(-c2[nH]c3ccccc3c2SCCNC(=O)c2ccc(S(=O)(=O)N3CCOCC3)cc2)cc1 | . | . | 48 | . | . | . | . | . | . | 11 | . | / | / | / | / | /
COCCNC(=O)C(c1ccc(C)cc1)N(C(=O)c1csnn1)C1CCCCC1 (centres undefined) | . | / | / | / | . | / | / | / | / | / | / | / | / | / | / | /
CCOc1ncnc2c1oc1nc(CC(C)C)c3c(c12)CC(C)(C)OC3 | . | . | . | . | . | . | / | / | / | / | / | / | / | / | / | /
CCn1cc(C(=O)N2CCc3ccccc32)c(=O)c2cc(S(=O)(=O)N(C)C3CCCCC3)ccc21 | . | . | 51 | . | . | . | . | . | . | . | . | / | / | / | / | /
Cc1nn(CC(=O)N[C@H](Cn2nc(-c3cccs3)ccc2=O)C(C)C)c(C)c1C | . | / | / | / | / | / | / | / | / | / | / | / | / | / | / | /
CCC(C)C1C(C#N)=C(N)Oc2n[nH]c(-c3ccccc3)c21 (centres undefined) | . | . | 40 | . | . | . | . | . | 27 | 23 | . | / | / | / | / | /
CC(C1CC2CCC1C2)n1c(COc2ccccc2F)nnc1SCC(N)=O (centres undefined) | . | . | . | . | . | . | / | / | / | / | / | / | / | / | / | /
COc1ccc(CCN(C)Cc2nc(-c3cnccn3)no2)cc1OC | . | . | . | / | . | / | / | / | / | / | / | / | / | / | / | /
CC(C)c1ccc(NS(=O)(=O)c2ccc3[nH]cc(C(=O)N4CCC(C(N)=O)CC4)c(=O)c3c2)cc1 | . | 39 | . | . | . | . | / | / | / | / | / | . | . | 18 | . | 12
COc1cc(CNC2CCCC2)cc(Cl)c1OCc1ccccc1Cl | . | . | . | . | . | . | / | / | / | / | / | / | / | / | / | /
CC1CN(c2cc(-c3ccccc3)c3ccccc3n2)CC(C)O1 (centres undefined) | . | . | . | . | . | . | / | / | / | / | / | / | / | / | / | /
SMILES | EP2 mod | NPY2 pot ag | NPY1 pot ag | NPY Y1 blocker | PGE2 EP2 inh | NPY-Y2 antag | NPY-Y1 confirm | NPY-Y2 counter | NPY-Y1 agonist | NPY-Y2 agonist | CNGC inh 2 | NPY-Y2 confirm | NPY-Y1 potentiator | NPY-Y1 agonist 2 | CNGC inh | Y2 agonist ctr
C=CCn1c(SCC(=O)Nc2sccc2C(N)=O)nc2ccc(Cl)cc2c1=O | . | . | 38 | . | . | . | . | . | . | 19 | . | / | / | / | / | /
Cc1cc(C)c2c(N)c(C(=O)N/N=C/c3cccnc3)sc2n1 | . | . | . | / | . | / | / | / | / | / | / | / | / | / | / | /
CCc1cc[n+](/C(C(=S)Nc2cccc(C)c2)=C(/[O-])c2ccc(C)c([N+](=O)[O-])c2)cc1 | . | 42 | . | . | . | . | / | / | / | / | / | . | . | . | . | 15
Cc1cc(C)cc(NC(=S)N2CCC(N(C)CC3CCCO3)CC2)c1 (centres undefined) | . | 31 | . | . | . | / | / | / | / | / | / | . | . | . | . | .
CC(/C=N/NC(=O)NC1CCCCC1)=C\c1ccccc1 | . | . | . | . | . | / | / | / | / | / | / | / | / | / | / | /
Cc1nc(-c2cn[nH]c2)c2cc(C)oc2n1 | . | 107 | . | . | . | . | / | / | / | / | / | . | . | . | . | .
CCc1ccc(NC(=O)C(C)OC(=O)c2ccc(NS(=O)(=O)c3ccc(C)c([N+](=O)[O-])c3)cc2)cc1 (centres undefined) | . | . | 42 | . | . | . | . | . | . | 12 | 23 | / | / | / | / | /
